Data: ChEMBL document CHEMBL3865805, “Discovery and antiplatelet activity of a selective PI3Kβ inhibitor (MIPS-9922)” (Eur J Med Chem, 2016)
Activity calls are given as the source filed them. The rule behind the calls is not given here.

Target: T1, Phosphatidylinositol 4,5-bisphosphate 3-kinase catalytic subunit beta isoform (Homo sapiens, UniProt P42338)
Assay: Inhibition of PI3Kbeta in human washed platelets assessed as suppression of ADP-induced platelet aggregation preincubated for 5 mins followed by ADP stimulation after 10 mins by light transmission aggregometric analysis
Details: not given
Method in brief: (§1)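 Washed human platelets in a conventional aggregometer. Aggregation induced by ADP; IC50 taken from the dose-response curve.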
Target sequence in this assay (P42338 whole entry, looked up, canonical isoform): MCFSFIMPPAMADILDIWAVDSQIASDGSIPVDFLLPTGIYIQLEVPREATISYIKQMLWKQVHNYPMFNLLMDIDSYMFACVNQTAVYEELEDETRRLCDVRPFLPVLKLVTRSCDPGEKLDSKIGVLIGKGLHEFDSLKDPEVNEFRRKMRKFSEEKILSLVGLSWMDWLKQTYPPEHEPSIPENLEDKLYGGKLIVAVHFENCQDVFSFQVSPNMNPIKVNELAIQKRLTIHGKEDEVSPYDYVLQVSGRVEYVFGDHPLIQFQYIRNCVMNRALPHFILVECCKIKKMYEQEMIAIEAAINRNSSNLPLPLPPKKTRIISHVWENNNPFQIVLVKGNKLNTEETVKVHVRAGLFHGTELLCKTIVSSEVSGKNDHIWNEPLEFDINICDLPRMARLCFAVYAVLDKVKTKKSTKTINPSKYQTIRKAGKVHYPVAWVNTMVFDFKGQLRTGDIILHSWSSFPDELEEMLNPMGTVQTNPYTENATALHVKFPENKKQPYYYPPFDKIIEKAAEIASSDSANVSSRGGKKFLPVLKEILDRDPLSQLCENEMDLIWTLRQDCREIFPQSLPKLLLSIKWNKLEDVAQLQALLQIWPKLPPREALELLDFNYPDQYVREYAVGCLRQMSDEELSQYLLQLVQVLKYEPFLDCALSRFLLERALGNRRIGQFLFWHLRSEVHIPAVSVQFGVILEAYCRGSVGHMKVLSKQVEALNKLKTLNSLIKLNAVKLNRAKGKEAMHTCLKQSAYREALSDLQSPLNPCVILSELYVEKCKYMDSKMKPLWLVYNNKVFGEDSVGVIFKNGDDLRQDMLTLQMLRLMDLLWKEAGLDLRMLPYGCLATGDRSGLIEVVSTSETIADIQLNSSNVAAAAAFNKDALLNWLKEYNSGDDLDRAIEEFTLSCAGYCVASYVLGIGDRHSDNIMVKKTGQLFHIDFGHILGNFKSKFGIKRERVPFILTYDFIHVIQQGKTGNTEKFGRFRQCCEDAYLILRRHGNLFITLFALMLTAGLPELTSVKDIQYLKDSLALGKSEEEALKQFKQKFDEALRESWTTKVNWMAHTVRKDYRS

inhibition	SMILES
Dose-dependent effect	O=C([C@H]1CCCN1)N1CCN(c2nc(N3CCOCC3)nc(-n3c(C(F)F)nc4ccccc43)n2)CC1
Dose-dependent effect	O=C([C@@H]1CCCN1)N1CCN(c2nc(N3CCOCC3)nc(-n3c(C(F)F)nc4ccccc43)n2)CC1

System: Platelet
Assay: […] activity in human washed platelets assessed as […] ADP-induced platelet aggregation at 10 to 1000 nM preincubated for 5 mins followed by ADP stimulation after 10 mins by light transmission aggregometric analysis
Type: functional, cell-based
Details: not given

SMILES	Activity
NCCCC[C@H](N)C(=O)N1CCN(c2nc(N3CCOCC3)nc(-n3c(C(F)F)nc4ccccc43)n2)CC1	Active

Target: T2, Phosphatidylinositol 4,5-bisphosphate 3-kinase catalytic subunit delta isoform (Homo sapiens, UniProt O00329)
T2 sequence (O00329 whole entry): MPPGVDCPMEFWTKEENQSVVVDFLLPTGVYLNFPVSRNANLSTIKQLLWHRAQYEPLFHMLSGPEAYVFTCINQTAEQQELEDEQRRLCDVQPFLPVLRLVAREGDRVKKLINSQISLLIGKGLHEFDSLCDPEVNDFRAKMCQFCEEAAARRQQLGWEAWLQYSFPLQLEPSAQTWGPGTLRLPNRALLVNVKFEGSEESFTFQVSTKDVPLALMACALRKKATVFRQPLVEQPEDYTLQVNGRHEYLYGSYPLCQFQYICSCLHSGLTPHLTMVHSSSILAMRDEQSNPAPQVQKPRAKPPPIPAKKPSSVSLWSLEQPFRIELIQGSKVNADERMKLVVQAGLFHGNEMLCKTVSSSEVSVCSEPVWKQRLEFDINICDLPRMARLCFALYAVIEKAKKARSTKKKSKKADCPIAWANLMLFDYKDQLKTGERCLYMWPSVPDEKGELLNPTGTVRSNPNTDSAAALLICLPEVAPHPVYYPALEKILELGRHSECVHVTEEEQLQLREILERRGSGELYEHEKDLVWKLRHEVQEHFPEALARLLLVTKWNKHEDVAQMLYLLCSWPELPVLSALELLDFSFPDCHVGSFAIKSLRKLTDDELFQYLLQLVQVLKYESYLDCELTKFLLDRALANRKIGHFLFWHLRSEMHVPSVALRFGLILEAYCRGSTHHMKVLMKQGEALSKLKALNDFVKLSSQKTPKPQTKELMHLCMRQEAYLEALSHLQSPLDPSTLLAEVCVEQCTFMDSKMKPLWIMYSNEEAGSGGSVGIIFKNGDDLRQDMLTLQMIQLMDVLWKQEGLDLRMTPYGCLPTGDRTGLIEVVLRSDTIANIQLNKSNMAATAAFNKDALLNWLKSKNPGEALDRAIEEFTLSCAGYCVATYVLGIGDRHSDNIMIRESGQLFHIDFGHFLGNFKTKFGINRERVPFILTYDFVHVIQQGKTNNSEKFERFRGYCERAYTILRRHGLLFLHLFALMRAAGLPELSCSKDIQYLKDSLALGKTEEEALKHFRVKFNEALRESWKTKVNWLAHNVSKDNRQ
Assay: Inhibition of PI3Kdelta (unknown origin) expressed in baculovirus-infected fall armyworm sf21 cells co-expressing p85 by kinase-glo luminescence assay
Details: not given
Method in brief: (§2)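 Recombinant p110 isoforms made by baculovirus in Sf21 cells. Kinase activity read by Kinase-Glo luminescence at 10 µM ATP. IC50 taken as the mean of at least two duplicate experiments.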

IC50	SMILES
12 nM	O=C([C@H]1CCCN1)N1CCN(c2nc(N3CCOCC3)nc(-n3c(C(F)F)nc4ccccc43)n2)CC1
17000 nM	N[C@@H](CC(=O)N1CCN(c2nc(N3CCOCC3)nc(-n3c(C(F)F)nc4ccccc43)n2)CC1)c1ccccc1
9100 nM	CC(C)C[C@H](N)CC(=O)N1CCN(c2nc(N3CCOCC3)nc(-n3c(C(F)F)nc4ccccc43)n2)CC1
330 nM	O=C(C1CCNCC1)N1CCN(c2nc(N3CCOCC3)nc(-n3c(C(F)F)nc4ccccc43)n2)CC1
1000 nM	NCCC1CCN(c2nc(N3CCOCC3)nc(-n3c(C(F)F)nc4ccccc43)n2)CC1
1090 nM	C[C@H](N)C(=O)N1CCC(c2nc(N3CCOCC3)nc(-n3c(C(F)F)nc4ccccc43)n2)CC1
120 nM	NCC(=O)N1CCC(c2nc(N3CCOCC3)nc(-n3c(C(F)F)nc4ccccc43)n2)CC1
740 nM	C[C@@H](N)C(=O)N1CCC(c2nc(N3CCOCC3)nc(-n3c(C(F)F)nc4ccccc43)n2)CC1

System: not listed separately
Assay: Drug level in iv dosed rat serum after 5 mins by LC-MS analysis
Type: ADME, organism-based
Details: read-out: Drug uptake

concentration at 5 min	SMILES
2000 nM	Cc1cc(C(C)Nc2ccccc2)c2nc(N3CCOCC3)cc(=O)n2c1 (stereo not drawn)

System: not listed separately
Assay: Inhibition of PI3Kbeta in human washed platelets assessed as suppression of TRAP-induced platelet aggregation at 10 to 1000 nM preincubated for 5 mins followed by TRAP stimulation after 10 mins by light transmission aggregometric analysis
Details: not given

inhibition	SMILES
Active	O=C([C@H]1CCCN1)N1CCN(c2nc(N3CCOCC3)nc(-n3c(C(F)F)nc4ccccc43)n2)CC1
Active	O=C([C@@H]1CCCN1)N1CCN(c2nc(N3CCOCC3)nc(-n3c(C(F)F)nc4ccccc43)n2)CC1
Active	NCCC1CCN(c2nc(N3CCOCC3)nc(-n3c(C(F)F)nc4ccccc43)n2)CC1

Target: T1, Phosphatidylinositol 4,5-bisphosphate 3-kinase catalytic subunit beta isoform
Assay: Inhibition of PI3Kbeta in human washed platelets assessed as suppression of ADP-induced platelet aggregation at 1 to 1000 nM preincubated for 5 mins followed by ADP stimulation after 10 mins by light transmission aggregometric analysis
Details: not given
Method in brief: as §1
Target sequence in this assay (P42338 whole entry, looked up, canonical isoform): as the sequence (P42338 whole entry, looked up, canonical isoform) above

inhibition	SMILES
Active	C[C@H](N)C(=O)N1CCN(c2nc(N3CCOCC3)nc(-n3c(C(F)F)nc4ccccc43)n2)CC1
Active	NCCC1CCN(c2nc(N3CCOCC3)nc(-n3c(C(F)F)nc4ccccc43)n2)CC1

Target: T1, Phosphatidylinositol 4,5-bisphosphate 3-kinase catalytic subunit beta isoform
Assay: Inhibition of PI3Kbeta (unknown origin) expressed in baculovirus-infected fall armyworm sf21 cells co-expressing p85 by kinase-glo luminescence assay
Details: not given
Method in brief: as §2
Target sequence in this assay (P42338 whole entry, canonical isoform): as the sequence (P42338 whole entry, looked up, canonical isoform) above

IC50	SMILES
36 nM	O=C([C@H]1CCCN1)N1CCN(c2nc(N3CCOCC3)nc(-n3c(C(F)F)nc4ccccc43)n2)CC1
554 nM	NC1CCCN(c2nc(N3CCOCC3)nc(-n3c(C(F)F)nc4ccccc43)n2)C1 (stereo not drawn)
1800 nM	N[C@@H](CC(=O)N1CCN(c2nc(N3CCOCC3)nc(-n3c(C(F)F)nc4ccccc43)n2)CC1)c1ccccc1
1330 nM	NCC(=O)NC1CCN(c2nc(N3CCOCC3)nc(-n3c(C(F)F)nc4ccccc43)n2)CC1
428 nM	NCC(=O)NCC1CCN(c2nc(N3CCOCC3)nc(-n3c(C(F)F)nc4ccccc43)n2)CC1
2000 nM	O=C(C1CCCN1)N1CCC(c2nc(N3CCOCC3)nc(-n3c(C(F)F)nc4ccccc43)n2)CC1 (single isomer, unassigned)
> 10000 nM	CC(C)C[C@H](N)CC(=O)N1CCN(c2nc(N3CCOCC3)nc(-n3c(C(F)F)nc4ccccc43)n2)CC1
811 nM	NCC1CCN(c2nc(N3CCOCC3)nc(-n3c(C(F)F)nc4ccccc43)n2)CC1
1210 nM	NCC(=O)NC1CCCN(c2nc(N3CCOCC3)nc(-n3c(C(F)F)nc4ccccc43)n2)C1 (stereo not drawn)
521 nM	CC(=O)NC1CCN(c2nc(N3CCOCC3)nc(-n3c(C(F)F)nc4ccccc43)n2)CC1
3210 nM	O=C(C1CCNCC1)N1CCN(c2nc(N3CCOCC3)nc(-n3c(C(F)F)nc4ccccc43)n2)CC1
190 nM	NCCC1CCN(c2nc(N3CCOCC3)nc(-n3c(C(F)F)nc4ccccc43)n2)CC1
540 nM	C[C@H](N)C(=O)N1CCC(c2nc(N3CCOCC3)nc(-n3c(C(F)F)nc4ccccc43)n2)CC1
2110 nM	FC(F)c1nc2ccccc2n1-c1nc(NC2CCNCC2)nc(N2CCOCC2)n1
360 nM	NCC(=O)N1CCC(c2nc(N3CCOCC3)nc(-n3c(C(F)F)nc4ccccc43)n2)CC1
3200 nM	C[C@@H](N)C(=O)N1CCC(c2nc(N3CCOCC3)nc(-n3c(C(F)F)nc4ccccc43)n2)CC1
1060 nM	NCC(=O)N1CCC(Nc2nc(N3CCOCC3)nc(-n3c(C(F)F)nc4ccccc43)n2)CC1
955 nM	NC1CCN(c2nc(N3CCOCC3)nc(-n3c(C(F)F)nc4ccccc43)n2)CC1

System: Platelet
Assay: Antiplatelet activity against human washed platelets assessed as reduction in shear-induced stationary platelet adhesionto vWF matrix at 2 uM preincubated for 5 mins followed by blood perfusion after 4 mins
Type: functional, cell-based
Details: not given
Method in brief: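 Human whole blood, anticoagulated, perfused over a vWf matrix at 1800 s^-1 for 4 min; stationary platelet adhesion scored. Vehicle DMSO 0.25% taken as 100%. Drug tested up to 5 µM. t test against 0.1 µM drug.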

SMILES	inhibition
Cc1cc(C(C)Nc2ccccc2)c2nc(N3CCOCC3)cc(=O)n2c1 (stereo not drawn)	Active

System: not listed separately
Assay: Drug level in iv dosed rat serum after 60 mins by LC-MS analysis
Type: ADME, organism-based
Details: read-out: Drug uptake

concentration at 1 h	SMILES
200 nM	Cc1cc(C(C)Nc2ccccc2)c2nc(N3CCOCC3)cc(=O)n2c1 (stereo not drawn)

Target: T1, Phosphatidylinositol 4,5-bisphosphate 3-kinase catalytic subunit beta isoform
Assay: Inhibition of PI3Kbeta in human washed platelets assessed as suppression of ADP-induced platelet aggregation at 0.5 uM preincubated for 5 mins followed by 25 uM ADP stimulation after 10 mins by light transmission aggregometric analysis
Details: not given
Method in brief: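 Washed human platelets in an aggregometer. Inhibitor at 0.5 µM. Aggregation induced by 5, 10 or 25 µM ADP; percent inhibition read.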
Target sequence in this assay (P42338 whole entry, looked up, canonical isoform): as the sequence (P42338 whole entry, looked up, canonical isoform) above

inhibition	SMILES
Active	Cc1cc(C(C)Nc2ccccc2)c2nc(N3CCOCC3)cc(=O)n2c1 (stereo not drawn)
